The source of these data is ChEMBL document CHEMBL1159100, “Synthesis and antibacterial activity of benzyl-[3-(benzylamino-methyl)-cyclohexylmethyl]-amine derivatives” (Bioorg Med Chem Lett, 2010).

In brackets after ≈: the same amount, converted by molar mass.

A short description of series [1]: Toxicity in human RBC assessed as hemolytic activity at 512 ug/ml. The note with it: red blood cells (RBC), read-out: Activity. The class given is cell-based, Erythrocyte. The essentials: (§1)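 Fresh human erythrocytes, 4% v/v in 35 mM phosphate buffer with 150 mM NaCl, incubated with test sample 1 h at 37 °C. After centrifugation, supernatant absorbance read at 414 nm. 0.1% Triton X-100 lysis taken as 100% hemolysis. Tested at concentrations up to 512 µg/mL.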

In series [2] the test system is Staphylococcus epidermidis. Nature of the series: Antimicrobial activity against Staphylococcus epidermidis after 24 hrs by microdilution assay. The class given is functional. A digest of the protocol:
(§2)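 NCCLS broth microdilution, final 100 µL. Bacteria grown in standard media to exponential phase. Compounds in 5% DMSO serially diluted; ~2–5 × 10^5 cells per well, 37 °C, 24 h, shaking 200 rpm. Growth read spectrophotometrically; percent survival relative to a drug-free 5% DMSO growth control; medium-only sterility control. MIC derived from survival data.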

A further series relates to Staphylococcus aureus. In words: Antimicrobial activity against Staphylococcus aureus after 24 hrs by microdilution assay. In kind it is functional. The essentials:
as §2

The next series concerns Pseudomonas aeruginosa. In words: Antimicrobial activity against Pseudomonas aeruginosa after 24 hrs by microdilution assay. In kind it is functional. The essentials: as §2
A further series relates to Escherichia coli. Nature of the series: Antimicrobial activity against Escherichia coli after 24 hrs by microdilution assay. In kind it is functional. The essentials:
as §2

The nature of series [3]: Toxicity in human RBC up to 512 ug/ml. In kind it is cell-based. The note with it: erythrocyte. A digest of the protocol:
as §1

With `CC(C)(C)c1ccc(CNCC2CCCC(CNCc3ccc(C(C)(C)C)cc3)C2)cc1` (configuration not stated), the hemolysis at 512 ug/ml in series [1] is 4%. The MIC in series [2] was determined as 0.008 µg/mL (≈ 0.0184 µM); against Staphylococcus aureus, 0.016 µg/mL (≈ 0.0368 µM); against Pseudomonas aeruginosa, 0.004 µg/mL (≈ 0.0092 µM); with Escherichia coli, 0.002 µg/mL (≈ 0.0046 µM).
Turning to `Fc1cccc(CNCC2CCCC(CNCc3cccc(F)c3)C2)c1` (configuration not stated), the MIC (in series [2]; in the series with Staphylococcus aureus; with Pseudomonas aeruginosa; in the series with Escherichia coli) was > 250 µg/mL in each case.
On to `O=[N+]([O-])c1cccc(CNCC2CCCC(CNCc3cccc([N+](=O)[O-])c3)C2)c1` (configuration not stated), for which the minimal inhibitory concentration (MIC) in series [2] was > 250 µg/mL; with Staphylococcus aureus, 0.02 µg/mL (≈ 0.0485 µM); against Pseudomonas aeruginosa it was > 250 µg/mL; against Escherichia coli it was > 250 µg/mL.
On to `Clc1cccc(Cl)c1CNCC1CCCC(CNCc2c(Cl)cccc2Cl)C1` (configuration not stated), for which the MIC (in series [2]; against Staphylococcus aureus; in the series on Pseudomonas aeruginosa; against Escherichia coli) was > 250 µg/mL each time. Besides, in series [3], the Activity entry was “Non-toxic”.
With `CCc1ccc(CNCC2CCCC(CNCc3ccc(CC)cc3)C2)cc1` (configuration not stated), the hemolysis at 512 ug/ml in series [1] worked out at 0.5%. Further, the MIC is 0.25 µg/mL (≈ 0.66 µM) in series [2], > 250 µg/mL in the series with Staphylococcus aureus, 0.125 µg/mL (≈ 0.33 µM) with Pseudomonas aeruginosa and > 250 µg/mL in the series on Escherichia coli.
`Clc1ccc(CNCC2CCCC(CNCc3ccc(Cl)cc3)C2)cc1` (configuration not stated): the minimal inhibitory concentration (MIC) in series [2] is 0.065 µg/mL (≈ 0.166 µM); in the series on Staphylococcus aureus it was 0.025 µg/mL (≈ 0.0639 µM); with Pseudomonas aeruginosa, 0.032 µg/mL (≈ 0.0818 µM); against Escherichia coli it was > 250 µg/mL. In addition, the Activity result in series [3] is “Non-toxic”.
In the same order, the values of `Brc1cccc(CNCC2CCCC(CNCc3cccc(Br)c3)C2)c1` (configuration not stated) are 0.125 µg/mL (≈ 0.26 µM), > 250 µg/mL, 0.125 µg/mL (≈ 0.26 µM), > 250 µg/mL and “Non-toxic”.
In the same order, the values of `Cc1cc(C)cc(CNCC2CCCC(CNCc3cc(C)cc(C)c3)C2)c1` (configuration not stated) are 0.25 µg/mL (≈ 0.66 µM), > 250 µg/mL, 1 µg/mL (≈ 2.64 µM), > 250 µg/mL and “Non-toxic”.
Regarding `Cc1ccccc1CNCC1CCCC(CNCc2ccccc2C)C1` (configuration not stated), the minimal inhibitory concentration (MIC) (in series [2]; with Staphylococcus aureus; with Pseudomonas aeruginosa; against Escherichia coli) was > 250 µg/mL throughout. For the same compound, the Activity entry in series [3] is recorded as “Non-toxic”.
`c1ccc(CNCC2CCCC(CNCc3ccccc3)C2)cc1` (configuration not stated): the MIC (in series [2]; with Staphylococcus aureus; against Pseudomonas aeruginosa; in the series on Escherichia coli) was > 250 µg/mL each time.
Turning to `Cc1ccc(CNCC2CCCC(CNCc3ccc(C)cc3)C2)cc1` (configuration not stated), the MIC is 1 µg/mL (≈ 2.85 µM) in series [2], > 250 µg/mL with Staphylococcus aureus, 0.5 µg/mL (≈ 1.43 µM) in the series on Pseudomonas aeruginosa and > 250 µg/mL against Escherichia coli. Further, the Activity entry in series [3] is given as “Non-toxic”.
With `Brc1ccc(CNCC2CCCC(CNCc3ccc(Br)cc3)C2)cc1` (configuration not stated), the minimal inhibitory concentration (MIC) was 0.125 µg/mL (≈ 0.26 µM) in series [2], > 250 µg/mL against Staphylococcus aureus, 0.032 µg/mL (≈ 0.0666 µM) against Pseudomonas aeruginosa and > 250 µg/mL against Escherichia coli. Also, the Activity entry in series [3] is on record as “Non-toxic”.
Consider `Cc1cccc(CNCC2CCCC(CNCc3cccc(C)c3)C2)c1` (configuration not stated), for which the minimal inhibitory concentration (MIC) in series [2] is 1 µg/mL (≈ 2.85 µM); against Staphylococcus aureus, > 250 µg/mL; in the series with Pseudomonas aeruginosa, 1 µg/mL (≈ 2.85 µM); in the series on Escherichia coli it was > 250 µg/mL. For the same compound, in series [3], the Activity entry was “Non-toxic”.
With `CC(C)c1ccc(CNCC2CCCC(CNCc3ccc(C(C)C)cc3)C2)cc1` (configuration not stated), the hemolysis at 512 ug/ml in series [1] was determined as 4%. Besides, the MIC was 0.125 µg/mL (≈ 0.307 µM) in series [2], > 250 µg/mL against Staphylococcus aureus, 0.125 µg/mL (≈ 0.307 µM) with Pseudomonas aeruginosa and > 250 µg/mL in the series on Escherichia coli.
Regarding `Cc1ccc(CNCC2CCCC(CNCc3ccc(C)c(C)c3)C2)cc1C` (configuration not stated), the MIC in series [2] is > 250 µg/mL; with Staphylococcus aureus it was > 250 µg/mL; against Pseudomonas aeruginosa it was 0.125 µg/mL (≈ 0.33 µM); against Escherichia coli it was > 250 µg/mL. In addition, the Activity result in series [3] is listed as “Non-toxic”.
Consider `CCCc1ccc(CNCC2CCCC(CNCc3ccc(CCC)cc3)C2)cc1` (configuration not stated), for which the hemolysis at 512 ug/ml in series [1] worked out at 4%. In addition, the MIC in series [2] is 0.016 µg/mL (≈ 0.0393 µM); in the series with Staphylococcus aureus it was > 250 µg/mL; against Pseudomonas aeruginosa it was 0.016 µg/mL (≈ 0.0393 µM); with Escherichia coli, 0.016 µg/mL (≈ 0.0393 µM).
In the case of `Fc1ccc(CNCC2CCCC(CNCc3ccc(F)cc3)C2)cc1` (configuration not stated), the minimum inhibitory concentration (MIC) (in series [2]; in the series with Staphylococcus aureus; with Pseudomonas aeruginosa; with Escherichia coli) was > 250 µg/mL throughout.
`Clc1cccc(CNCC2CCCC(CNCc3cccc(Cl)c3)C2)c1` (configuration not stated): the MIC was 0.25 µg/mL (≈ 0.639 µM) in series [2], > 250 µg/mL in the series with Staphylococcus aureus, 0.125 µg/mL (≈ 0.319 µM) against Pseudomonas aeruginosa and > 250 µg/mL in the series with Escherichia coli. In addition, the Activity entry in series [3] was “Non-toxic”.
In the case of `Cc1ccc(C)c(CNCC2CCCC(CNCc3cc(C)ccc3C)C2)c1` (configuration not stated), the MIC (in series [2]; against Staphylococcus aureus; in the series on Pseudomonas aeruginosa; in the series with Escherichia coli) was > 250 µg/mL throughout.
With `Cc1ccc(CNCC2CCCC(CNCc3ccc(C)cc3C)C2)c(C)c1` (configuration not stated), the MIC (in series [2]; against Staphylococcus aureus; against Pseudomonas aeruginosa; against Escherichia coli) was > 250 µg/mL each time.
For `CCCCc1ccc(CNCC2CCCC(CNCc3ccc(CCCC)cc3)C2)cc1` (configuration not stated), in series [1], the hemolysis at 512 ug/ml was 4%. Moreover, the minimum inhibitory concentration (MIC) in series [2] amounted to 0.004 µg/mL (≈ 0.0092 µM); against Staphylococcus aureus, 0.004 µg/mL (≈ 0.0092 µM); in the series on Pseudomonas aeruginosa it was 0.002 µg/mL (≈ 0.0046 µM); against Escherichia coli it was 0.016 µg/mL (≈ 0.0368 µM).
Consider `CN(C)[C@@H]1C(O)=C(C(N)=O)C(=O)[C@@]2(O)C(O)=C3C(=O)c4c(O)cccc4[C@@](C)(O)[C@H]3C[C@@H]12` [TETRACYCLINE], for which the results for the minimal inhibitory concentration (MIC) (in series [2]; in the series with Staphylococcus aureus; against Escherichia coli) were 0.02 µg/mL (≈ 0.045 µM), 0.01 µg/mL (≈ 0.0225 µM) and 0.001 µg/mL (≈ 0.00225 µM), respectively.
